In ChEMBL document CHEMBL3046450, “Pyrrole- and dihydropyrrole-fused neonicotinoids: design, synthesis, and insecticidal evaluation” (2013) one finds Activity and LC50 data, which are given here for 22 molecules.

Test [1] deals with Aphis craccivora. Put plainly: Insecticidal activity against Aphis craccivora (cowpea aphid) assessed as mortality at 500 mg/l. The format is functional. In short, it runs like this:
(§1)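 Compounds dissolved in DMF, then diluted with water containing Triton X-100 (0.1 mg L−1) to test concentrations of 500.0, 250.0 and 125.0 mg L−1, plus others; mortality of cowpea aphids was scored.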

For test [2], the system named is Aphis craccivora. Put plainly: Insecticidal activity against Aphis craccivora (cowpea aphid) assessed as mortality. It counts as functional. In short, it runs like this:
as §1

Converted amounts (≈) assume the structure as drawn.

As usually defined, the LC50 is the concentration lethal to half of the exposed cells or organisms. In the case of `CCOc1c([N+](=O)[O-])c2n(c1C)CCN2Cc1ccc(Cl)nc1`, the Activity in test [1] worked out at 100%. Moreover, in test [2], the median lethal concentration (LC50) was 37.3 µg/mL (≈ 111 µM).

As to `CCCCOC1C([N+](=O)[O-])=C(N(CC)Cc2ccc(Cl)nc2)N(C)C1(C)O` (stereo unspecified), in test [1], the Activity was found to be 16.4%.

Take `O=[N+]([O-])/N=C1\NCCN1Cc1ccc(Cl)nc1` [IMIDACLOPRID]: the Activity in test [1] was 100%. The LC50 in test [2] came to 8.9 µg/mL (≈ 34.8 µM).

Take `CCCOc1c([N+](=O)[O-])c2n(c1C)CCN2Cc1ccc(Cl)nc1`: in test [1], the Activity is given as 100%. In addition, the median lethal concentration (LC50) in test [2] came out at 24.5 µg/mL (≈ 69.8 µM).

Consider `CC12OCCCCOC1C([N+](=O)[O-])=C1N(Cc3ccc(Cl)nc3)CCN12` (stereo unspecified), for which the Activity in test [1] amounted to 100%. Further, the LC50 in test [2] turned out to be 14.8 µg/mL (≈ 38.9 µM).

On to `CCCOC1C([N+](=O)[O-])=C(N(CC)Cc2ccc(Cl)nc2)N(C)C1(C)O` (stereo unspecified), for which the Activity in test [1] worked out at 19%.

For the molecule `CCCCOC1C([N+](=O)[O-])=C2N(Cc3ccc(Cl)nc3)CCN2C1(C)OCCCC` (stereo unspecified), in test [1], the Activity is 100%. Further, the LC50 in test [2] was 3.4 µg/mL (≈ 7.75 µM).

For `CCCCOc1c([N+](=O)[O-])c2n(c1C)CCN2Cc1ccc(Cl)nc1`, the Activity in test [1] amounted to 100%. Further, the LC50 in test [2] came out at 39.5 µg/mL (≈ 108 µM).

Take `CCCOC1C([N+](=O)[O-])=C2N(Cc3ccc(Cl)nc3)CCN2C1(C)OCCC` (stereo unspecified): the Activity in test [1] amounted to 100%. Moreover, in test [2], the LC50 stood at 0.8 µg/mL (≈ 1.95 µM).

With `CC1C(=O)C([N+](=O)[O-])=C2N(Cc3ccc(Cl)nc3)CCN21` (stereo unspecified), the Activity in test [1] is recorded as 100%. The LC50 in test [2] turned out to be 43.5 µg/mL (≈ 141 µM).

On to `COc1c([N+](=O)[O-])c2n(c1C)CCN2Cc1ccc(Cl)nc1`, for which the Activity in test [1] turned out to be 100%. Also, the LC50 in test [2] came to 14.6 µg/mL (≈ 45.2 µM).

`CC12OCCOC1C([N+](=O)[O-])=C1N(Cc3ccc(Cl)nc3)CCN12` (stereo unspecified): the Activity in test [1] is 100%. In addition, the 50% lethal concentration (LC50) in test [2] amounted to 10 µg/mL (≈ 28.3 µM).

For `CCN(Cc1ccc(Cl)nc1)C1=C([N+](=O)[O-])C(OC(C)C)C(C)(O)N1C` (stereo unspecified), the Activity in test [1] worked out at 21.2%.

In the case of `COC1C([N+](=O)[O-])=C2N(Cc3ccc(Cl)nc3)CCN2C1(C)OC` (stereo unspecified), the Activity in test [1] stood at 100%. Besides, the LC50 in test [2] was 0.7 µg/mL (≈ 1.97 µM).

Regarding `CCOc1c([N+](=O)[O-])c(N(CC)Cc2ccc(Cl)nc2)n(C)c1C`, the Activity in test [1] is 84%.

`CCOC1C([N+](=O)[O-])=C2N(Cc3ccc(Cl)nc3)CCN2C1(C)OCC` (stereo unspecified): the Activity in test [1] was determined as 100%. The LC50 in test [2] came out at 0.6 µg/mL (≈ 1.57 µM).

Take `CC12OCCCOC1C([N+](=O)[O-])=C1N(Cc3ccc(Cl)nc3)CCN12` (stereo unspecified): the Activity in test [1] is 100%. The LC50 in test [2] worked out at 11.1 µg/mL (≈ 30.3 µM).

Regarding `CCOC1C([N+](=O)[O-])=C(N(CC)Cc2ccc(Cl)nc2)N(C)C1(C)O` (stereo unspecified), in test [1], the Activity is given as 29.7%.

For the molecule `CCCOc1c([N+](=O)[O-])c(N(CC)Cc2ccc(Cl)nc2)n(C)c1C`, the Activity in test [1] is listed as 77%.

Regarding `CC1(O)C(O)C([N+](=O)[O-])=C2N(Cc3ccc(Cl)nc3)CCN21` (stereo unspecified), in test [1], the Activity is on record as 100%. In addition, the LC50 in test [2] turned out to be 2 µg/mL (≈ 6.12 µM).

Regarding `CCN(Cc1ccc(Cl)nc1)C1=C([N+](=O)[O-])C(OC)C(C)(O)N1C` (stereo unspecified), the Activity in test [1] is given as 21.6%.

On to `CCN(Cc1ccc(Cl)nc1)c1c([N+](=O)[O-])c(OC)c(C)n1C`, for which, in test [1], the Activity came out at 91%.
